Source: PubChem BioAssay (several laboratories)
Most compounds without a hit are left out; they make up all but 2.4% or so of the library.
Fh CTSL1 inh: cathepsin L1 inhibition, PFM18AAP counter-screen; recombinant F. hepatica cathepsin L1, Z-Leu-Arg-MCA fluorescence; inhibition, % at 5.96 µM; 300,000 tested, 0.49% active;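 active = inhibition above the mean of all tested compounds plus 3 SD, set per screening campaign, cut at about 17% in these data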;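 also: 0% = plate median of test compound wells and 100% = 1 µM Z-Phe-Ala-diazomethylketone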
GASC-1 inh: inhibitors of human GASC-1 (JMJD2C) demethylase; GST-JMJD2C(1-420) H3K9me3 demethylation, DELFIA europium; inhibition, % at 2.35 µM; AID 2099; 330,000 tested, 0.069% active; Q9H3R0;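 active = more than half of a compound's replicate wells show inhibition beyond 50%, single wells judged on their own value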;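 also: signal counts dimethyl H3K9 product captured on neutravidin plate; 0% = median of DMSO wells and 100% = 0.3 times that DMSO median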
Target sequence (Q9H3R0 1-420 limits assumed): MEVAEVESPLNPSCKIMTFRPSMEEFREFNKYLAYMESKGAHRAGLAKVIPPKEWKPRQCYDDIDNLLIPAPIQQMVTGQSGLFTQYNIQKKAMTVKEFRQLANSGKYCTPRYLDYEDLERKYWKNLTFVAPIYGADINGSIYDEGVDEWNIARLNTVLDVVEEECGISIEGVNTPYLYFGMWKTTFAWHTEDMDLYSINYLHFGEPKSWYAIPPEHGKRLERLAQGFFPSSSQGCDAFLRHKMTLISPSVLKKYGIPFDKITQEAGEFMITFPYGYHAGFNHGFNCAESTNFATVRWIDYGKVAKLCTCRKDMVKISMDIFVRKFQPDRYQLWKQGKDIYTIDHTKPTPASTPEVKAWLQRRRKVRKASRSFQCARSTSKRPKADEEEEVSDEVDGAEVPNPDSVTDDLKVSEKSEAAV
PP5 primary: blocks human protein phosphatase 5 activity. P53041. purified PP5c, OMFP substrate fluorescence. inhibition, % at 6.7 µM. 320,000 tested, 0.18% active;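 active = inhibition above the campaign's mean inhibition across all tested compounds plus 3 SD, cut at about 9.5% in these data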;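 also: 0% = DMSO only and 100% = 100 µM cantharidin control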
T cruzi repl: blocks replication of Trypanosoma cruzi; T. cruzi beta-gal in NIH3T3, luminescence, 90 h; inhibition, % (test concentration not listed); 300,000 tested, 1.4% active; AID 1885;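 active = mean inhibition across valid replicates above about 55%, limit read from the data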;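 also: signal also drops with host cell toxicity which is not excluded here; 0% = plate median of DMSO wells and 100% = zero luminescence signal; higher percent means less beta-gal luminescence so fewer parasites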
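compound dosing = single 50 nL compound addition per well in DMSO | material = NIH/3T3 host cells with β-galactosidase reporter T. cruzi | input = 5,000 host fibroblasts per well | timing = ≥90 h infection period, 3 h prior cell attachment | read-out basis = percent inhibition of parasite-derived β-gal signal | detection = GalScreen β-gal luminescence, detergent lysis, 60 min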
pCIP destab: compounds decreasing mouse p/CIP protein stability; decrease of EGFP signal, % at 10 µM; 290,000 tested, 0.01% active; F442A p/CIP-EGFP cells, EGFP fluorescence, 16 h; Q05BA5;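 active = EGFP signal decrease of at least 30% at 10 µM or well 3 SD below plate mean, unless failing retest; inactive = the rest, including hits failing retest or dose response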
Cardio protect: modulators protecting cardiomyocytes from myocardial damage; H9c2 cardiomyocytes, H2O2 injury protection, ATPLite, 2 h; 360,000 tested, 0.63% active; protection from H2O2 cell death, % at 20 µM;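 active = compounds giving at least 50% protection of heart cells from peroxide-induced death in the single-dose screen, raw or plate-pattern-corrected value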;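 also: 0% = DMSO wells with peroxide and 100% = DMSO wells without peroxide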
* hit, by the source's call; i = inactive; . = no result shown.

SMILES	Fh CTSL1 inh	GASC-1 inh	PP5 primary	T cruzi repl	pCIP destab	Cardio protect
Cc1cccc(-n2c(SCc3cc(=O)n4ccsc4n3)nc3ccccc32)c1	4	1	3	62*	-13	46
CCCNC(=O)c1ccc2c(=O)c(O)c(-c3cccc(Br)c3)[nH]c2c1	3	10	5	21	22	54*
CC1(C)CC(N2CCOCC2)=CC(=[N+]2CCOCC2)C1	0	-3	0	9	4	-4
Cc1ccc(-c2n[nH]c(=O)c3ccccc23)c(C)c1	-3	-2	2	-5	-4	-5
O=C(CCl)Nc1ccc(Oc2cnc3ccccc3n2)cc1	23*	8	0	15	-15	-4
COc1cc(/C=C/C(=O)OC(C)C(=O)Nc2ccc(Cl)cn2)ccc1OC(F)F (stereo not drawn)	.	-4	.	.	.	-1
Cc1ccc(C(=O)NCCOc2ccc(Cl)cc2)cc1	-1	3	1	6	1	-10
COc1ccccc1-c1cnc(C(O)c2cc(Cl)cc(Cl)c2)[nH]1 (stereo not drawn)	.	.	.	.	.	-4
CCCCCCCCCCOC(=O)Cn1c(COc2cccc(C)c2)[n+](C)c2ccccc21	6	10	5	58*	7	-22
Cc1nn(CC(=O)N2CCN(c3ccc(Cl)cc3)CC2)c(=O)c2cccn12	1	5	5	1	-10	2
COc1ccc(-c2n[nH]c3c2CN(C(=O)c2ccc(OC)c(OC)c2)CC3)cc1	34*	-1	2	-7	-7	0
O=C(CSc1cccc2cccnc12)Nc1ccc(S(=O)(=O)N2CCOCC2)cc1	4	-2	1	63*	-15	-2
COc1ccccc1CCNC(=O)C(=O)Nc1cc2c3c(c1)C(C)C(=O)N3CCC2 (stereo not drawn)	0	i	2	13	.	15
Cc1c(O)ccc(/C=N/Nc2nc(-c3cccnc3)nc3ccccc23)c1O	6	-8	4	56*	-11	20
CN(C)S(=O)(=O)c1cccc(C(=O)NCC(=O)NC2CCN(Cc3ccccc3)CC2)c1	3	-6	0	1	-17	-2
OCC1(Cc2ccc(Cl)cc2)CCN(Cc2ccc(Oc3ncccn3)cc2)CC1	-2	-1	2	59*	-23	5
CCOC(=O)c1cccc(NC(=O)CSc2nc3ccccc3c(=O)n2CCOC)c1	2	.	-2	.	-6	69*
Cc1ccc(S(=O)(=O)N(CC(=O)N2CCCCCC2)c2ccccc2)cc1	0	-2	1	9	-2	-4
CCN(CC)C(=O)CNC(=O)c1nn(-c2ccc(OC)c(Cl)c2)c(=O)c2ccccc12	-1	-12	4	-10	4	3
COc1cc(OC)cc(C(=O)Nc2ccc(-c3nc4ccccc4o3)cc2)c1	2	-41	3	60*	-15	120*
O=C(NCCN1CCOCC1)c1ccc2c(c1)N(Cc1ccccc1)C(=O)CS2	32*	-2	1	-3	-11	2
O=C1C(Cl)=C(N2CCOCC2)C(=O)N1c1ccc(Br)cc1	35*	-6	2	-1	0	2
COc1cc(CNC2CCCC2)cc(Cl)c1OCc1ccccc1F	2	-3	2	58*	-3	9
Cc1cc(C(=O)CCl)c(C)n1CCc1ccccc1	17*	9	-1	-20	-13	.
O=C(CSc1cccc[n+]1[O-])Nc1ccccc1Oc1ccccc1	-1	17	1	82*	-1	-12
SMILES	Fh CTSL1 inh	GASC-1 inh	PP5 primary	T cruzi repl	pCIP destab	Cardio protect
COc1ccc(C(C(=O)NC2CCCCC2)N(C(=O)CCl)c2ccc(Cl)cc2)cc1 (stereo not drawn)	3	-10	2	56*	3	-7
Clc1ccc(N=c2ssnc2Cl)nc1	8	54*	2	58*	-21	-6
CCN(CC(=O)Nc1c(F)cccc1F)C(=O)Cn1[nH]c(=O)c2ccccc2c1=O	.	-3	0	.	.	84*
Cc1cc(Cn2ccnc2)c(C)c([N+](=O)[O-])c1Cn1ccnc1	0	84	-1	60*	-11	4
CC(=O)Nc1ccc(S(=O)(=O)N2CCCCC2c2cccnc2)cc1 (stereo not drawn)	-7	15	6	-13	-14	0
COc1ccc(S(=O)(=O)N2CCN(C(=O)c3ccc([N+](=O)[O-])o3)CC2)cc1	1	4	5	56*	-12	3
Clc1ccc(SCCOCCN2CCc3ccccc3C2)cc1	1	7	2	66*	19	0
COc1ccc(-c2cc(=O)c3c(O)cc(O)cc3o2)cc1	7	.	-3	.	.	-11
Cc1c(NC(=O)c2ccc([N+](=O)[O-])o2)cccc1-c1nc2ncccc2o1	0	0	1	39	-15	-14
O=C1c2ccccc2NC(c2cccc([N+](=O)[O-])c2)N1O (stereo not drawn)	0	-24	-1	-9	-13	25
Cc1ccc(C2(C)NC(=O)N(CC(=O)NC(=O)NC(C)(C)C)C2=O)cc1 (stereo not drawn)	-4	-13	2	-4	-5	0
O=C(Nc1ccc([N+](=O)[O-])cc1)Nc1ccc(N2CCOCC2)c2nonc12	0	-6	-1	71*	2	-27
Cc1sc2ncnc(NC3CCN(Cc4ccccc4)CC3)c2c1C	-2	4	-1	58*	-4	-22
COc1ccc(-c2cc(C(F)(F)F)n3nc(C(=O)N4CCCC4)cc3n2)cc1	-4	-9	0	-11	-7	-10
Cc1cc(C)c(NC(=O)CCCn2c(=O)oc3ccccc32)c(C)c1	.	2	2	.	.	-2
COc1ccc(Nc2nc(N3CCCC3)nc3ccccc23)c(OC)c1	3	3	-1	65*	2	-20
Cc1nn(-c2ccccc2)c(C)c1/C=N/NC(=O)c1cc(-c2ccccc2)n[nH]1	1	-7	3	-7	-7	75*
O=[N+]([O-])c1ccc(OCCn2cnc3ccccc32)cc1	-1	-3	-1	12	-8	-7
COc1ccc(S(=O)(=O)N2CCC(C(=O)Oc3cccc(C)c3)CC2)cc1OC	1	5	-1	3	-10	-3
O=C(O)C1C2CCC(O2)C1C(=O)Nc1ccc(OC(F)F)cc1 (stereo not drawn)	0	-12	68*	-4	-8	7
Cc1nc2ccc(C(=O)OCc3ccccc3Br)cc2nc1C	19*	-15	1	3	4	-2
CC(=O)Nc1c(I)c(C(=O)N[C@H]2C(O)O[C@H](CO)[C@@H](O)[C@@H]2O)c(I)c(N(C)C(C)=O)c1I (stereo partly drawn)	1	.	-3	.	.	-2
